The text below walks through data of ChEMBL document CHEMBL1770121 (Bioorg Med Chem, 2011).

A short description of test [1]: Inhibition of bovine brain tubulin polymerization after 20 mins by turbidimetry. Details: species or system Bos taurus. The gist of the method:
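Varying concentrations were preincubated with 10 µM tubulin in glutamate buffer at 30 °C, then cooled to 0 °C. GTP was added and the mixtures moved to 0 °C cuvettes in a recording spectrophotometer. Assembly was followed by turbidity on warming to 30 °C.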

The subject of test [2] is A549. The experiment in a line: Antiproliferative activity against human A549 cells after 48 hrs by MTT assay. Format: functional, cell-based. To be noted: A549, 48 h. An outline of the steps:
(§1)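 Log-phase cells grown in RPMI 1640 with 10% FBS were seeded at 2 × 10⁴ cells/mL and left 24 h at 37 °C, 5% CO₂. […] After 48 h MTT was added and the formazan dissolved in 10% SDS–5% isobutyl alcohol–0.01 M HCl overnight at 37 °C. OD was read at 570 nm, three replicate wells per concentration.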
Background: Tetrazolium assays rely on reduction of a dye to a coloured formazan, in cell work by metabolically active cells.

Test [3] deals with B16-F10. The experiment in a line: Antiproliferative activity against mouse B16F10 cells after 48 hrs by MTT assay. Particulars: B16-F10, 48 h. It counts as functional, cell-based. An outline of the steps:
as §1

The test system of test [4] is HepG2. As to the kind of experiment: Antiproliferative activity against human HepG2 cells after 48 hrs by MTT assay. Particulars: HepG2, 48 h. It counts as functional, cell-based. An outline of the steps:
as §1

The subject of test [5] is B16-F10. As to the kind of experiment: Cell cycle arrest in mouse B16F10 cells assessed as accumulation at G2/M phase at 5 ug/ml after 24 hrs by flow cytometry (Rbv = 12.27%). Format: functional. (In general: In flow cytometry, cells or beads pass a laser one at a time.)
Test [6] has as its system B16-F10. The experiment in a line: Cell cycle arrest in mouse B16F10 cells assessed as accumulation at S phase at 5 ug/ml after 24 hrs by flow cytometry (Rbv = 14.96%). It counts as functional.
The subject of test [7] is B16-F10. As to the kind of experiment: Cell cycle arrest in mouse B16F10 cells assessed as accumulation at S phase at 1 ug/ml after 24 hrs by flow cytometry (Rbv = 14.96%). Format: functional.
Test [8] relates to B16-F10. As to the kind of experiment: Cell cycle arrest in mouse B16F10 cells assessed as accumulation at Go/G1 phase at 1 ug/ml after 24 hrs by flow cytometry (Rbv = 66.15%). It counts as functional.
The subject of test [9] is B16-F10. The experiment in a line: Cell cycle arrest in mouse B16F10 cells assessed as accumulation at Go/G1 phase at 5 ug/ml after 24 hrs by flow cytometry (Rbv = 66.15%). It counts as functional.
Test [10] deals with B16-F10. As to the kind of experiment: Cell cycle arrest in mouse B16F10 cells assessed as accumulation at G2/M phase at 1 ug/ml after 24 hrs by flow cytometry (Rbv = 12.27%). It counts as functional.

≈ marks a conversion by molar mass, not a printed value.

For orientation: IC50 means the concentration at which inhibition is half-maximal. A high value points to lower potency. With `CCCCOc1ccc(C(=O)/C=C/c2c(/C=C/c3ccc(OC)cc3)cc(OC)cc2OC)cc1`, the 50% inhibitory concentration (IC50) in test [1] turned out to be 94 µg/mL (≈ 199 µM); in test [2], 8.7 µg/mL (≈ 18.4 µM); in test [3], 5.3 µg/mL (≈ 11.2 µM); in test [4], 12.9 µg/mL (≈ 27.3 µM).

Regarding `CCCC(C)Oc1ccc(C(=O)/C=C/c2c(/C=C/c3ccc(OC)cc3)cc(OC)cc2OC)cc1` (configuration not stated), the half-inhibitory concentration (IC50) in test [1] was 55 µg/mL (≈ 113 µM); in test [2], 9.4 µg/mL (≈ 19.3 µM); in test [3] it was 6.7 µg/mL (≈ 13.8 µM); in [4], 11.1 µg/mL (≈ 22.8 µM).

For the compound `CCCCCCOc1ccc(C(=O)/C=C/c2c(/C=C/c3ccc(OC)cc3)cc(OC)cc2OC)cc1`, the IC50 is 131 µg/mL (≈ 262 µM) in test [1], 8.4 µg/mL (≈ 16.8 µM) in [2], 10.4 µg/mL (≈ 20.8 µM) in [3] and 16.2 µg/mL (≈ 32.4 µM) in test [4].

On to `CCCCCCCCCCCCOc1ccc(C(=O)/C=C/c2c(/C=C/c3ccc(OC)cc3)cc(OC)cc2OC)cc1`, for which the half-inhibitory concentration (IC50) in [1] worked out at 58 µg/mL (≈ 99.2 µM); in test [2] it was 7.9 µg/mL (≈ 13.5 µM); in test [3], 12.7 µg/mL (≈ 21.7 µM); in [4] it was 11.6 µg/mL (≈ 19.8 µM).

With `COc1ccc(/C=C/c2cc(OC)cc(OC)c2/C=C/C(=O)c2ccc(F)cc2)cc1`, the IC50 in test [1] was 64 µg/mL (≈ 153 µM); in [2] it was 6.6 µg/mL (≈ 15.8 µM); in test [3] it was 5.3 µg/mL (≈ 12.7 µM); in [4] it was 12.2 µg/mL (≈ 29.2 µM).

Regarding `COc1ccc(/C=C/c2cc(OC)cc(OC)c2/C=C/C(=O)c2ccc(Cl)cc2)cc1`, the IC50 in test [1] came out at 80 µg/mL (≈ 184 µM); in test [2] it was 6.4 µg/mL (≈ 14.7 µM); in test [3] it was 4.9 µg/mL (≈ 11.3 µM); in [4] it was 13.6 µg/mL (≈ 31.3 µM).

As for `COc1ccc(/C=C/c2cc(OC)cc(OC)c2/C=C/C(=O)c2ccc(Br)cc2)cc1`, the IC50 in [1] turned out to be 72 µg/mL (≈ 150 µM); in [2], 8.3 µg/mL (≈ 17.3 µM); in test [3], 6.5 µg/mL (≈ 13.6 µM); in test [4], 12.9 µg/mL (≈ 26.9 µM).

For `COc1ccc(/C=C/c2cc(OC)cc(OC)c2/C=C/C(=O)c2cccc(Cl)c2)cc1`, the IC50 amounted to 41 µg/mL (≈ 94.3 µM) in [1], 5.6 µg/mL (≈ 12.9 µM) in test [2], 3.3 µg/mL (≈ 7.59 µM) in test [3] and 9.5 µg/mL (≈ 21.8 µM) in test [4].

Turning to `COc1ccc(/C=C/c2cc(OC)cc(OC)c2/C=C/C(=O)c2cccc(Br)c2)cc1`, the IC50 in test [1] was found to be 76 µg/mL (≈ 159 µM); in test [2], 8.1 µg/mL (≈ 16.9 µM); in test [3], 5.1 µg/mL (≈ 10.6 µM); in test [4] it was 13 µg/mL (≈ 27.1 µM).

As to `COc1ccc(/C=C/c2cc(OC)cc(OC)c2/C=C/C(=O)c2ccc(Cl)c(Cl)c2)cc1`, the concentration for half-maximal inhibition (IC50) came to 47 µg/mL (≈ 100 µM) in [1], 5.9 µg/mL (≈ 12.6 µM) in test [2], 7.5 µg/mL (≈ 16 µM) in test [3] and 10.8 µg/mL (≈ 23 µM) in test [4].

On to `COc1ccc(/C=C/c2cc(OC)cc(OC)c2/C=C/C(=O)c2ccc(C(F)(F)F)cc2)cc1`, for which the half-inhibitory concentration (IC50) is 150 µg/mL (≈ 320 µM) in [1], 7.8 µg/mL (≈ 16.6 µM) in [2], 4.3 µg/mL (≈ 9.18 µM) in test [3] and 18.7 µg/mL (≈ 39.9 µM) in test [4].

Turning to `COc1ccc(/C=C/c2cc(OC)cc(OC)c2/C=C/C(=O)c2ccc(C)cc2)cc1`, the IC50 in test [1] stood at 29 µg/mL (≈ 70 µM); in test [2], 3.6 µg/mL (≈ 8.69 µM); in [3], 5.3 µg/mL (≈ 12.8 µM); in test [4], 4.8 µg/mL (≈ 11.6 µM).

As to `COc1ccc(/C=C/c2cc(OC)cc(OC)c2/C=C/C(=O)c2ccccc2C)cc1`, the IC50 in [1] was 42 µg/mL (≈ 101 µM); in test [2] it was 5.9 µg/mL (≈ 14.2 µM); in test [3], 6.1 µg/mL (≈ 14.7 µM); in test [4] it was 5.3 µg/mL (≈ 12.8 µM).

For `COc1ccc(/C=C/c2cc(OC)cc(OC)c2/C=C/C(=O)c2ccc(C)cc2C)cc1`, the half-inhibitory concentration (IC50) is 4.1 µg/mL (≈ 9.57 µM) in test [1], 0.3 µg/mL (≈ 0.7 µM) in test [2], 4 µg/mL (≈ 9.33 µM) in test [3] and 0.9 µg/mL (≈ 2.1 µM) in test [4].

In the case of `COc1ccc(/C=C/c2cc(OC)cc(OC)c2/C=C/C(=O)c2ccc(C)c(C)c2)cc1`, the Activity in test [5] came out at 72.1%; in [6], 7.04%; in [7], 13.99%; in test [8], 39.65%; in [9] it was 10.05%; in test [10], 31.5%. Besides, the half-maximal inhibitory concentration (IC50) in test [1] stood at 2.6 µg/mL (≈ 6.07 µM); in [2], 0.1 µg/mL (≈ 0.233 µM); in [3], 1.4 µg/mL (≈ 3.27 µM); in test [4] it was 0.2 µg/mL (≈ 0.467 µM).

In the case of `COc1ccc(/C=C/c2cc(OC)cc(OC)c2/C=C/C(=O)c2ccc(N)cc2)cc1`, the IC50 in test [1] worked out at 36 µg/mL (≈ 86.6 µM); in test [2] it was 3.8 µg/mL (≈ 9.15 µM); in test [3], 2.8 µg/mL (≈ 6.74 µM); in test [4], 7.5 µg/mL (≈ 18.1 µM).

`CCN(CC)c1ccc(C(=O)/C=C/c2c(/C=C/c3ccc(OC)cc3)cc(OC)cc2OC)cc1`: the IC50 in test [1] was 33 µg/mL (≈ 70 µM); in test [2] it was 5.4 µg/mL (≈ 11.5 µM); in test [3], 8.1 µg/mL (≈ 17.2 µM); in test [4], 6.3 µg/mL (≈ 13.4 µM).

With `COc1ccc(/C=C/c2cc(OC)cc(OC)c2/C=C/C(=O)c2ccc(-c3ccccc3)cc2)cc1`, the 50% inhibitory concentration (IC50) was determined as 44 µg/mL (≈ 92.3 µM) in test [1], 4.6 µg/mL (≈ 9.65 µM) in test [2], 10.6 µg/mL (≈ 22.2 µM) in test [3] and 10.5 µg/mL (≈ 22 µM) in test [4].

As to `COc1ccc(/C=C/c2cc(OC)cc(OC)c2/C=C/C(=O)c2ccc(N3CCOCC3)cc2)cc1`, the IC50 amounted to 38 µg/mL (≈ 78.3 µM) in test [1], 3.8 µg/mL (≈ 7.83 µM) in test [2], 3.3 µg/mL (≈ 6.8 µM) in test [3] and 7.3 µg/mL (≈ 15 µM) in [4].

Turning to `COc1ccc(/C=C/c2cc(OC)cc(OC)c2/C=C/C(=O)c2ccccc2)cc1`, the half-maximal inhibitory concentration (IC50) in [1] is 34 µg/mL (≈ 84.9 µM); in [2], 3.9 µg/mL (≈ 9.74 µM); in test [3], 3.7 µg/mL (≈ 9.24 µM); in test [4] it was 6.8 µg/mL (≈ 17 µM).

For the compound `COc1ccc(/C=C/c2cc(OC)cc(OC)c2/C=C/C(=O)c2cccc(OC)c2)cc1`, the half-inhibitory concentration (IC50) was found to be 59 µg/mL (≈ 137 µM) in test [1], 6.1 µg/mL (≈ 14.2 µM) in test [2], 4.3 µg/mL (≈ 9.99 µM) in test [3] and 11.6 µg/mL (≈ 26.9 µM) in test [4].

Consider `COc1ccc(/C=C/c2cc(OC)cc(OC)c2/C=C/C(=O)c2ccc(OC)cc2)cc1`, for which the IC50 was 43 µg/mL (≈ 99.9 µM) in test [1], 4.5 µg/mL (≈ 10.5 µM) in test [2], 5.8 µg/mL (≈ 13.5 µM) in [3] and 4.9 µg/mL (≈ 11.4 µM) in [4].

With `CCOc1ccc(C(=O)/C=C/c2c(/C=C/c3ccc(OC)cc3)cc(OC)cc2OC)cc1`, the IC50 in test [1] came out at 26 µg/mL (≈ 58.5 µM); in test [2] it was 7.5 µg/mL (≈ 16.9 µM); in [3], 6.4 µg/mL (≈ 14.4 µM); in test [4], 8 µg/mL (≈ 18 µM).

As for `COc1cc2c(c(OC)c1OC)-c1ccc(OC)c(=O)cc1[C@@H](NC(C)=O)CC2` [COLCHICINE], the IC50 in test [2] is 0.12 µg/mL (≈ 0.3 µM); in test [3], 0.5 µg/mL (≈ 1.25 µM); in test [4], 0.23 µg/mL (≈ 0.576 µM). For the same compound, the Activity in test [7] is reported as 2.29%; in test [8] it was 2.65%; in test [10] it was 90.46%.

Turning to `COc1ccc(/C=C\c2cc(OC)c(OC)c(OC)c2)cc1O` [COMBRETASTATIN A4], the half-maximal inhibitory concentration (IC50) came to 0.7 µg/mL (≈ 2.21 µM) in test [1], 0.09 µg/mL (≈ 0.284 µM) in [2], 0.4 µg/mL (≈ 1.26 µM) in [3] and 0.19 µg/mL (≈ 0.601 µM) in test [4].

As to `Oc1ccc(/C=C/c2cc(O)cc(O)c2)cc1` [RESVERATROL], the 50% inhibitory concentration (IC50) amounted to 158 µg/mL (≈ 692 µM) in test [1], 30.4 µg/mL (≈ 133 µM) in [2], 37.3 µg/mL (≈ 163 µM) in test [3] and 38.9 µg/mL (≈ 170 µM) in test [4].
